Experimental data collected from several papers.
Target: Tyrosine-protein kinase ABL2 (ABL2, Homo sapiens, UniProt P42684)

Structure (SMILES)	effect on	mode	technique	tested at	measurement	value
O=c1[nH]c2ccccc2n1C1CCN(Cc2ccc(-c3[nH]c4cc5ncnc5cc4nc3-c3ccccc3)cc2)CC1	cell-free assay			0.5 µM	remaining signal	96.8%
COc1ncccc1-c1cnn2ccc(N3CCN(C(=O)OC(C)C)CC3)nc12	binding		competition with immobilised ligand	1 µM	remaining binding	100%
Cn1cc(-c2cccc(N3CCc4c(sc5c4CC(C)(C)C5)C3=O)c2CO)cc(Nc2ccncn2)c1=O	enzyme activity	inhibitor		1 µM	inhibition	4%
Cc1nn(C)cc1-c1nc2c(N3CCN(Cc4ccc(Cl)cc4)CC3)c(Cl)cnc2[nH]1	binding		competition with immobilised ligand	1 µM	remaining binding	100%
C#Cc1n[nH]c2c(-c3cn([C@@H](C)c4ccccc4)c(=O)[nH]c3=O)cc(F)cc12	enzyme activity	inhibitor		0.1 µM	inhibition	2.4%
Cn1cncc1[C@](O)(COc1ccc(C#N)cc1-c1ccc(OC(F)(F)F)cc1)c1ccc(C#N)cc1	cell-free assay		competition with immobilised ligand	1 µM	remaining binding	83%
CC(C)(C)c1cc(C=C(C#N)C#N)cc(Br)c1O	enzyme activity	inhibitor		0.5 µM	remaining activity	57.1%
C#Cc1n[nH]c2c(-c3cn([C@@H](C)c4ccccn4)c(=O)[nH]c3=O)cc(F)cc12	enzyme activity	inhibitor		0.1 µM	inhibition	5.9%
COc1cc(Nc2ncc(F)c(Nc3ccc4c(n3)NC(=O)C(C)(C)O4)n2)cc(OC)c1OC	binding		competition with immobilised ligand	10 µM	inhibition	77%
Cn1cc(-c2cc(F)cc(N3CCn4c(cc5c4CCCC5)C3=O)c2CO)cc(Nc2ccc(N3CCN(C4COC4)CC3)cn2)c1=O	enzyme activity	inhibitor		0.1 µM	inhibition	11%
Nc1ncc(-c2nc(N3CCOCC3)nc(N3CCOCC3)n2)c(C(F)F)n1	binding		competition with immobilised ligand	10 µM	remaining binding	99%
